ChEMBL document CHEMBL4689842, “EUbOPEN Chemogenomics Library wave 1” (2021)

System: HEK-293T
Assay: Multiplex assay against HEK293T;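 for Population Tubulin-Different-Phenotype (%): share of the cells with healthy nuclei that show this phenotype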
Format: toxicity, cell-based
Settings: human
Method in brief: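 On a CQ1 microscope at 37°C and 5% CO2, live cells were imaged after compound addition. They had been stained at seeding with Hoechst33342, BioTracker Green Microtubule Cytoskeleton Dye, MitoTracker Red and Annexin V Alexa Fluor 680. CellPathfinder machine-learning gating assigned cells to Hoechst high-intensity objects or normal cells, normal cells to healthy, pyknosed or fragmented nuclei, and pyknosed cells to mitotic or apoptotic. Tubulin, mitochondrial-mass and membrane-permeability phenotypes are per cents of healthy-nucleus cells.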

[1] = 12 h, 1 µM, compound concentration 1 uM, replicate 1
[2] = 12 h, 1 µM, compound concentration 1 uM, replicate 2
[3] = 12 h, 10 µM, compound concentration 10 uM, replicate 1
[4] = 12 h, 10 µM, compound concentration 10 uM, replicate 2
[5] = 24 h, 1 µM, compound concentration 1 uM, replicate 1
[6] = 24 h, 1 µM, compound concentration 1 uM, replicate 2
[7] = 24 h, 10 µM, compound concentration 10 uM, replicate 1
[8] = 24 h, 10 µM, compound concentration 10 uM, replicate 2
[9] = 48 h, 1 µM, compound concentration 1 uM, replicate 1
[10] = 48 h, 1 µM, compound concentration 1 uM, replicate 2
[11] = 48 h, 10 µM, compound concentration 10 uM, replicate 1
[12] = 48 h, 10 µM, compound concentration 10 uM, replicate 2

SMILES: CC1=C(C(=O)Nc2cc3cn[nH]c3cc2F)C(c2ccc(C(F)(F)F)cc2)CC(=O)N1 (stereo not given)
- Population Apoptotic (%) [1]: 47%
- Population Fragmented Nuclei (%) [1]: 13%
- Population Healthy Nuclei (%) [1]: 43%
- Population Hoechst High Intensity Objects (%) [1]: 7%
- Population Membrane Permeable-Phenotype (%) [1]: 3%
- Population Mitochondria Different-Phenotype (%) [1]: 63%
- Population Mitotic Cells (%) [1]: 52%
- Population Normal (%) [1]: 92%
- Population Pyknosed Nuclei (%) [1]: 42%
- Population Tubulin-Different-Phenotype (%) [1]: 29%
- Total Cell Count [1]: 402
- Population Apoptotic (%) [2]: 6%
- Population Fragmented Nuclei (%) [2]: 12%
- Population Healthy Nuclei (%) [2]: 46%
- Population Hoechst High Intensity Objects (%) [2]: 2%
- Population Membrane Permeable-Phenotype (%) [2]: 12%
- Population Mitochondria Different-Phenotype (%) [2]: 12%
- Population Mitotic Cells (%) [2]: 93%
- Population Normal (%) [2]: 97%
- Population Pyknosed Nuclei (%) [2]: 40%
- Population Tubulin-Different-Phenotype (%) [2]: 14%
- Total Cell Count [2]: 235
- Population Apoptotic (%) [3]: 38%
- Population Fragmented Nuclei (%) [3]: 12%
- Population Healthy Nuclei (%) [3]: 41%
- Population Hoechst High Intensity Objects (%) [3]: 10%
- Population Membrane Permeable-Phenotype (%) [3]: 5%
- Population Mitochondria Different-Phenotype (%) [3]: 64%
- Population Mitotic Cells (%) [3]: 61%
- Population Normal (%) [3]: 89%
- Population Pyknosed Nuclei (%) [3]: 45%
- Population Tubulin-Different-Phenotype (%) [3]: 36%
- Total Cell Count [3]: 236
- Population Apoptotic (%) [4]: 16%
- Population Fragmented Nuclei (%) [4]: 10%
- Population Healthy Nuclei (%) [4]: 37%
- Population Hoechst High Intensity Objects (%) [4]: 5%
- Population Membrane Permeable-Phenotype (%) [4]: 11%
- Population Mitochondria Different-Phenotype (%) [4]: 24%
- Population Mitotic Cells (%) [4]: 83%
- Population Normal (%) [4]: 95%
- Population Pyknosed Nuclei (%) [4]: 52%
- Population Tubulin-Different-Phenotype (%) [4]: 34%
- Total Cell Count [4]: 240
- Population Apoptotic (%) [5]: 41%
- Population Fragmented Nuclei (%) [5]: 11%
- Population Healthy Nuclei (%) [5]: 41%
- Population Hoechst High Intensity Objects (%) [5]: 12%
- Population Membrane Permeable-Phenotype (%) [5]: 3%
- Population Mitochondria Different-Phenotype (%) [5]: 46%
- Population Mitotic Cells (%) [5]: 58%
- Population Normal (%) [5]: 87%
- Population Pyknosed Nuclei (%) [5]: 47%
- Population Tubulin-Different-Phenotype (%) [5]: 29%
- Total Cell Count [5]: 443
- Population Apoptotic (%) [6]: 12%
- Population Healthy Nuclei (%) [6]: 63%
- Population Hoechst High Intensity Objects (%) [6]: 1%
- Population Membrane Permeable-Phenotype (%) [6]: 14%
- Population Mitochondria Different-Phenotype (%) [6]: 8%
- Population Mitotic Cells (%) [6]: 87%
- Population Normal (%) [6]: 98%
- Population Pyknosed Nuclei (%) [6]: 25%
- Population Tubulin-Different-Phenotype (%) [6]: 17%
- Total Cell Count [6]: 274
- Population Apoptotic (%) [7]: 42%
- Population Fragmented Nuclei (%) [7]: 15%
- Population Healthy Nuclei (%) [7]: 41%
- Population Hoechst High Intensity Objects (%) [7]: 10%
- Population Membrane Permeable-Phenotype (%) [7]: 6%
- Population Mitochondria Different-Phenotype (%) [7]: 61%
- Population Mitotic Cells (%) [7]: 57%
- Population Normal (%) [7]: 89%
- Population Pyknosed Nuclei (%) [7]: 42%
- Population Tubulin-Different-Phenotype (%) [7]: 41%
- Total Cell Count [7]: 229
- Population Apoptotic (%) [8]: 26%
- Population Fragmented Nuclei (%) [8]: 11%
- Population Healthy Nuclei (%) [8]: 61%
- Population Hoechst High Intensity Objects (%) [8]: 2%
- Population Membrane Permeable-Phenotype (%) [8]: 12%
- Population Mitochondria Different-Phenotype (%) [8]: 26%
- Population Mitotic Cells (%) [8]: 73%
- Population Normal (%) [8]: 97%
- Population Pyknosed Nuclei (%) [8]: 26%
- Population Tubulin-Different-Phenotype (%) [8]: 47%
- Total Cell Count [8]: 258
- Population Apoptotic (%) [9]: 29%
- Population Fragmented Nuclei (%) [9]: 18%
- Population Healthy Nuclei (%) [9]: 47%
- Population Hoechst High Intensity Objects (%) [9]: 10%
- Population Membrane Permeable-Phenotype (%) [9]: 6%
- Population Mitochondria Different-Phenotype (%) [9]: 23%
- Population Mitotic Cells (%) [9]: 70%
- Population Normal (%) [9]: 89%
- Population Pyknosed Nuclei (%) [9]: 34%
- Population Tubulin-Different-Phenotype (%) [9]: 22%
- Total Cell Count [9]: 530
- Population Apoptotic (%) [10]: 5%
- Population Fragmented Nuclei (%) [10]: 10%
- Population Healthy Nuclei (%) [10]: 77%
- Population Hoechst High Intensity Objects (%) [10]: 2%
- Population Membrane Permeable-Phenotype (%) [10]: 8%
- Population Mitochondria Different-Phenotype (%) [10]: 3%
- Population Mitotic Cells (%) [10]: 94%
- Population Normal (%) [10]: 97%
- Population Pyknosed Nuclei (%) [10]: 11%
- Population Tubulin-Different-Phenotype (%) [10]: 15%
- Total Cell Count [10]: 488
- Population Apoptotic (%) [11]: 49%
- Population Fragmented Nuclei (%) [11]: 16%
- Population Healthy Nuclei (%) [11]: 49%
- Population Hoechst High Intensity Objects (%) [11]: 14%
- Population Membrane Permeable-Phenotype (%) [11]: 7%
- Population Mitochondria Different-Phenotype (%) [11]: 29%
- Population Mitotic Cells (%) [11]: 50%
- Population Normal (%) [11]: 85%
- Population Pyknosed Nuclei (%) [11]: 33%
- Population Tubulin-Different-Phenotype (%) [11]: 34%
- Total Cell Count [11]: 261
- Population Apoptotic (%) [12]: 65%
- Population Healthy Nuclei (%) [12]: 75%
- Population Hoechst High Intensity Objects (%) [12]: 2%
- Population Membrane Permeable-Phenotype (%) [12]: 6%
- Population Mitochondria Different-Phenotype (%) [12]: 19%
- Population Mitotic Cells (%) [12]: 34%
- Population Normal (%) [12]: 97%
- Population Pyknosed Nuclei (%) [12]: 8%
- Population Tubulin-Different-Phenotype (%) [12]: 36%
- Total Cell Count [12]: 334
